Measured values reported in ChEMBL document CHEMBL4382247, “A novel series of napabucasin derivatives as orally active inhibitors of signal transducer and activator of transcription 3 (STAT3)” (Eur J Med Chem, 2019).
≈ marks a conversion by molar mass, not a printed value.

Tests used:
PC-3 = test: Antiproliferative activity against human PC3 cells after 72 hrs by MTT assay; format: functional, cell-based; conditions: PC-3, 72 h
Summary of the method: (§1)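 Cells seeded at 5 × 10^3 per well and cultured 24 h before compound addition at varied concentrations, then grown a further 72 h; 0.5% DMSO as solvent control. MTT (5mg/ml solution) added for 4 h, formazan dissolved in DMSO, absorbance read at 570nm. Each treatment in triplicate; Mean ± SD.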

HepG2 = test: Antiproliferative activity against human HepG2 cells after 72 hrs by MTT assay; format: functional, cell-based; conditions: HepG2, 72 h; summary of the method: as §1
U-251 = test: Antiproliferative activity against human U251 cells after 72 hrs by MTT assay; format: functional, cell-based; conditions: U-251, 72 h; summary of the method: as §1
HT-29 = test: Antiproliferative activity against human HT-29 cells after 72 hrs by MTT assay; format: functional, cell-based; conditions: HT-29, 72 h; summary of the method: as §1
CT26 = test: Antiproliferative activity against mouse CT26 cells after 72 hrs by MTT assay; format: functional, cell-based; conditions: CT26, 72 h; summary of the method: as §1
[1] = Aqueous solubility of the compound in water at 2 mg after 24 hrs by HPLC analysis; format: physicochemical
Summary of the method: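 Aqueous solubility measured by HPLC against calibration standards at 15–125 µg/mL. Values are the mean of at least three determinations ± SD.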

Structure (SMILES)	IC50 (PC-3)	IC50 (HepG2)	IC50 (U-251)	IC50 (HT-29)	IC50 (CT26)	solubility at 24 h [1]
O=C(NC12CC3CC(CC(C3)C1)C2)c1cc2c(o1)C(=O)c1ccccc1C2=O	> 10 µM	> 10 µM	> 10 µM	> 10 µM		
O=C1c2ccccc2C(=O)c2oc(C(=O)N3CCN(c4cccc(C(F)(F)F)c4)CC3)cc21	> 10 µM	> 10 µM	> 10 µM	> 10 µM		
O=C(/C=C/c1cccs1)c1cc2c(o1)C(=O)c1ccccc1C2=O	> 10 µM	> 10 µM	2.2 µM	1.52 µM	> 10 µM	
O=C(NCCc1ccccc1)c1cc2c(o1)C(=O)c1ccccc1C2=O	> 10 µM	> 10 µM	> 10 µM	> 10 µM		
O=C(/C=C/c1ccc(-c2ccccc2)cc1)c1cc2c(o1)C(=O)c1ccccc1C2=O	> 10 µM	> 10 µM	> 10 µM	> 10 µM	> 10 µM	
O=C1c2ccccc2C(=O)c2oc(C(=O)N3CCCC3)cc21	9.65 µM	> 10 µM	2.18 µM	1.08 µM	0.58 µM	
O=C1c2ccccc2C(=O)c2oc(C(=O)N3CCOCC3)cc21	6.84 µM	7.3 µM	2.19 µM	0.86 µM	0.57 µM	162 µM (≈ 50.5 µg/mL)
CC1(C)CCC(NC(=O)c2cc3c(o2)C(=O)c2ccccc2C3=O)CC1	> 10 µM	11.2 µM	2.65 µM	> 10 µM		
CCN1CCN(C(=O)c2cc3c(o2)C(=O)c2ccccc2C3=O)CC1	2.06 µM	> 10 µM	0.87 µM	0.21 µM	0.59 µM	241 µM (≈ 81.5 µg/mL)
O=C1c2ccccc2C(=O)c2oc(C(=O)N3CCCCC3)cc21	> 10 µM	> 10 µM	2.16 µM	1.57 µM	0.95 µM	
Cn1cccc1/C=C/C(=O)c1cc2c(o1)C(=O)c1ccccc1C2=O	> 10 µM	> 10 µM	1.5 µM	0.87 µM	2.48 µM	
COc1ccc(CCNC(=O)c2cc3c(o2)C(=O)c2ccccc2C3=O)cc1	> 10 µM	> 10 µM	6.32 µM	> 10 µM		
COc1ccc(C2CCN(C(=O)c3cc4c(o3)C(=O)c3ccccc3C4=O)CC2)cc1	9.64 µM	> 10 µM	> 10 µM	> 10 µM		
O=C(/C=C/c1ccccc1)c1cc2c(o1)C(=O)c1ccccc1C2=O	> 10 µM	> 10 µM	> 10 µM	> 10 µM	> 10 µM	
CC(=O)c1cc2c(o1)C(=O)c1ccccc1C2=O [NAPABUCASIN]	5.25 µM	6.6 µM	2.6 µM	1.6 µM	2.5 µM	< 62.5 µM
COC(=O)CC1CCN(C(=O)c2cc3c(o2)C(=O)c2ccccc2C3=O)CC1	> 10 µM	9.66 µM	5.92 µM	> 10 µM		
O=C(NCCc1ccc(Cl)cc1)c1cc2c(o1)C(=O)c1ccccc1C2=O	> 10 µM	> 10 µM	3.36 µM	> 10 µM		
O=C1c2ccccc2C(=O)c2oc(C(=O)N3CCC(c4ccc(F)cc4)CC3)cc21	> 10 µM	> 10 µM	> 10 µM	> 10 µM		
O=C(NCCN1CCCC1)c1cc2c(o1)C(=O)c1ccccc1C2=O	4.45 µM	1.75 µM	0.9 µM	0.3 µM	0.2 µM	
O=C1c2ccccc2C(=O)c2oc(C(=O)N3CCC(c4cccc(Cl)c4)CC3)cc21	> 10 µM	> 10 µM	> 10 µM	> 10 µM		
O=C1c2ccccc2C(=O)c2oc(C(=O)N3CCSCC3)cc21	5.83 µM	9.63 µM	3.1 µM	1.65 µM	1.35 µM	< 76.5 µM
O=C1CCN(C(=O)c2cc3c(o2)C(=O)c2ccccc2C3=O)CC1	> 10 µM	2.5 µM	0.58 µM	1.13 µM	0.61 µM	118 µM (≈ 38.1 µg/mL)
O=C(NCCN1CCOCC1)c1cc2c(o1)C(=O)c1ccccc1C2=O	7.19 µM	> 10 µM	1.63 µM	0.37 µM	0.05 µM	< 70.6 µM
O=C(NC1CCCCC1)c1cc2c(o1)C(=O)c1ccccc1C2=O	> 10 µM	> 10 µM	3.02 µM	> 10 µM		
CN1CCN(C(=O)c2cc3c(o2)C(=O)c2ccccc2C3=O)CC1	4.58 µM	5.27 µM	1.37 µM	0.39 µM	0.26 µM	337 µM (≈ 109 µg/mL)
